This note sets out measurements from ChEMBL document CHEMBL1122488, “synthesis and antitumor activity of 2-deoxyribofuranosides of 3-deazaguanine” (1983).

What all share (type): functional
In one assay the test system is L1210. Nature of the assay: Effective dose that produced 50% inhibition of L1210 Leukemia cell growth in culture. The following applies: Mus musculus, read-out: ED50 (the source's name). The essentials:
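The value is the drug concentration in the culture medium that gave 50% inhibition of L1210 leukemia cell growth, relative to untreated controls, after a 48-h incubation. Results are mean ± standard error.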

In assay [1] the test system is Mus musculus. Nature of the assay: Percentage growth inhibition of mammary adenocarcinoma 16/C in B6C3F1 female mice at 80 mg/kg dose […]. The following applies: sc. In a few lines:
(§1)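 C3H mammary adenocarcinoma 16/C, lung-passed in C3H female mice. Freshly harvested 2- to 4-mm3 fragments were implanted subcutaneously into 18- to 20-g B6C3F1 females on day 0, and the mice were randomized the next day. Drugs were dissolved in 0.2 M phosphate buffer and given ip once daily on days 1-9; controls received 0.2 mL buffer. Tumor weight was estimated from caliper length and width by […].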

Assay [2] has as its system Mus musculus. Nature of the assay: Change in weight on day 9 of mammary adenocarcinoma 16/C in B6C3F1 female mice at 80 mg/kg […]. In a few lines: as §1
The test system of assay [3] is Mus musculus. Nature of the assay: Tumor weight on day 17 of C3H mammary adenocarcinoma 16/C in B6C3F1 female mice at 80 mg/kg by subcutaneous administration. The settings on record: route intraperitoneal, in the assay text read “intraperitoneal administration” for “subcutaneous administration”. In a few lines: as §1
Assay [4] has as its system Mus musculus. Nature of the assay: Percentage growth inhibition of mammary adenocarcinoma 16/C in B6C3F1 female mice at 40 mg/kg dose […]. The following applies: sc. In a few lines: as §1
Assay [5] has as its system Mus musculus. Nature of the assay: Animals with palpable tumors on day 17 at 40 mg/kg by subcutaneous administration in B6C3F1 female mice; 6/6. The following applies: route intraperitoneal, in the assay text read “intraperitoneal administration” for “subcutaneous administration”. The essentials: as §1
Assay [6] concerns Mus musculus. Put plainly: Change in weight on day 9 of mammary adenocarcinoma 16/C in B6C3F1 female mice at 40 mg/kg […]. The essentials:
as §1

Assay [7] relates to Mus musculus. Put plainly: Animals with palpable tumors on day 17 at 80 mg/kg by subcutaneous administration in B6C3F1 female mice; 6/6. The settings on record: route intraperitoneal, in the assay text read “intraperitoneal administration” for “subcutaneous administration”. The essentials:
as §1

The subject of assay [8] is Mus musculus. Nature of the assay: Tumor weight on day 17 of C3H mammary adenocarcinoma 16/C in B6C3F1 female mice at 40 mg/kg […]. The essentials: as §1
The test system of assay [9] is Mus musculus. Nature of the assay: Change in weight of mammary adenocarcinoma 16/C in B6C3F1 female mice at 100 mg/kg […] on day 9. The essentials:
as §1

Assay [10] has as its system Mus musculus. Put plainly: Animals with palpable tumors on day 17 at the dose of 50 mg/kg by […] in 6 B6C3F1 female mice; 6/6 animals were with palpable tumors. The essentials:
as §1

For assay [11], the system named is Mus musculus. Nature of the assay: Tumor weight of C3H mammary adenocarcinoma 16/C in B6C3F1 female mice at 100 mg/kg by subcutaneous administration on day 17. The settings on record: route intraperitoneal, in the assay text read “intraperitoneal administration” for “subcutaneous administration”. The essentials:
as §1

Assay [12] concerns Mus musculus. Put plainly: Tumor weight of C3H mammary adenocarcinoma 16/C in B6C3F1 female mice at 50 mg/kg by subcutaneous administration on day 17. The settings on record: route intraperitoneal, in the assay text read “intraperitoneal administration” for “subcutaneous administration”. In a few lines: as §1
Assay [13] deals with Mus musculus. Put plainly: Percentage growth inhibition of mammary adenocarcinoma 16/C in B6C3F1 female mice at the dose of 100 mg/kg by subcutaneous administration. The settings on record: ip, in the assay text read “intraperitoneal administration” for “subcutaneous administration”. The essentials: as §1
Assay [14] relates to Mus musculus. Nature of the assay: Change in weight of mammary adenocarcinoma 16/C in B6C3F1 female mice at 50 mg/kg […] on day 9. In a few lines:
as §1

For assay [15], the system named is Mus musculus. Put plainly: Percentage growth inhibition of mammary adenocarcinoma 16/C in B6C3F1 female mice at the dose of 50 mg/kg by subcutaneous administration. The following applies: ip, in the assay text read “intraperitoneal administration” for “subcutaneous administration”. The essentials:
as §1

Assay [16] deals with Mus musculus. Nature of the assay: Animals with palpable tumors on day 17 at the dose of 100 mg/kg by […] in 6 B6C3F1 female mice; 6/6 animals were with palpable tumors. In a few lines:
as §1

Assay [17] concerns Mus musculus. Nature of the assay: Tumor weight of C3H mammary adenocarcinoma 16/C in B6C3F1 female mice at 80 mg/kg by subcutaneous administration on day 17. The settings on record: route intraperitoneal, in the assay text read “intraperitoneal administration” for “subcutaneous administration”. The essentials:
as §1

The species named for assay [18] is Mus musculus. Put plainly: Percentage growth inhibition of mammary adenocarcinoma 16/C in B6C3F1 female mice. In a few lines: as §1
Assay [19] concerns Mus musculus. Put plainly: Change in weight of mammary adenocarcinoma 16/C in B6C3F1 female mice by subcutaneous administration on day 9. The essentials:
as §1

Assay [20] relates to Mus musculus. Nature of the assay: Animals with palpable tumors on day 17 after subcutaneous administration in 6 B6C3F1 female mice; 5/6 animals were with palpable tumors. The following applies: in the assay text read “intraperitoneal administration” for “subcutaneous administration”. In a few lines:
as §1

pEC50: −log10 of the molar value.

Take `Nc1cc2c(ncn2[C@H]2C[C@H](O)[C@@H](CO)O2)c(O)n1`: the pEC50 in the assay with L1210 was 5.05. Besides, in the assay on Mus musculus [1], testing at 80 mg/kg gave an inhibition in vivo of 69.7%. Moreover, the Delta weight with Mus musculus [2] amounted to 1.2; with Mus musculus [6], 0.58. The Tumor weight in the assay with Mus musculus [3] came out at 1.09 g; in the assay on Mus musculus [8], 2.7 g. Further, the inhibition in vivo at 40 mg/kg in the assay with Mus musculus [4] stood at 25%. For the same compound, the “Animals with palpable tumor” value with Mus musculus [5] and in the assay on Mus musculus [7] was 6 throughout.

Take `Nc1cc2ncn([C@H]3C[C@H](O)[C@@H](CO)O3)c2c(O)n1`: the figures for the Delta weight in the assay with Mus musculus [9] and with Mus musculus [14] were 0.95 and 0.72, respectively. In addition, the “Animals with palpable tumor” value in the assay on Mus musculus [10] and in the assay on Mus musculus [16] was 6 in each case. The pEC50 with L1210 was 3.02. Further, the Tumor weight came out at 3.5 g in the assay on Mus musculus [11] and 2.95 g with Mus musculus [12]. The compound further registered an inhibition in vivo at 100 mg/kg in the assay with Mus musculus [13] of 2.8%. In the assay with Mus musculus [15], at 50 mg/kg the inhibition in vivo was 18.1%.

For `Nc1cc2c(ncn2[C@@H]2O[C@H](CO)[C@@H](O)[C@H]2O)c(=O)[nH]1`, in the assay on L1210, the pEC50 was 5.15.

For the compound `Nc1cc2ncn([C@@H]3O[C@H](CO)[C@@H](O)[C@H]3O)c2c(=O)[nH]1`, in the assay with L1210, the pEC50 is 3.12.

Compound `Nc1cc2[nH]cnc2c(=O)[nH]1` [DEZAGUANINE] yielded a Tumor weight in the assay on Mus musculus [17] of 0.25 g. The pEC50 with L1210 was 4.96. For the same compound, the Inhibition in the assay filed under Mus musculus [18] was found to be 93.1%. Also, in the assay on Mus musculus [19], the Delta weight was 0.06. Moreover, the “Animals with palpable tumor” value in the assay with Mus musculus [20] was 5.

A word on the inhibition in vivo: it is how much of the control response was suppressed. As usually defined, the Inhibition is the percentage by which the read-out fell short of the control. The low end stands for a weak effect, the high end for a strong effect.
